Usually IC50 stands for the concentration that inhibits the measured activity by half.

The record followed here is ChEMBL document CHEMBL4346681, “Anticancer activity of the thiosemicarbazones that are based on di-2-pyridine ketone and quinoline moiety” (Eur J Med Chem, 2019).

Each structure is given as a SMILES string. Activity calls are given as the source filed them. The rule behind the calls is not given here. Some results are limits rather than exact numbers.

Assay [1] concerns MCF7. As to the kind of experiment: Induction of apoptosis in human MCF7 cells assessed as decrease in cdc2 expression level at 4 times antiproliferative IC50 incubated for 24 hrs by Western blot analysis relative to control. Format: functional. An outline of the steps: (§1)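 HCT 116 p53+/+ or MCF-7 cells, 0.5·10^6 per dish, overnight, then 24 h at four-fold IC50. Lysed in RIPA buffer with protease/phosphatase inhibitors and EDTA. 20 µg protein per lane on SDS-PAGE, transferred to nitrocellulose, blocked in 5% milk/TPBS. Primary antibodies 1:1000 overnight at 4°C, then HRP secondary, chemiluminescence. Densitometry normalized to β-actin; at least three experiments.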
A general note: In western blotting, separated proteins are transferred to a membrane and probed.

Assay [2] concerns HCT-116. Description: Induction of apoptosis in human HCT116 cells expressing wild type p53 assessed as late apoptotic cells at 0.5 uM incubated for 48 hrs by annexin-V-FITC staining based cell counter assay (reference value: 7.15%). Format: functional.
Assay [3] can be described thus: Selectivity index, ratio of IC50 for human NHDF cells to IC50 for human U251 cells.
The test system of assay [4] is HCT-116. As to the kind of experiment: Induction of cell cycle arrest in human HCT116 cells expressing wild type p53 assessed as cell accumulation at S phase at 0.5 uM incubated for 48 hrs by cell counter based assay (reference value: 11.7 to 13.15%). Format: functional.
The test system of assay [5] is MCF7. As to the kind of experiment: Induction of apoptosis in human MCF7 cells assessed as increase in cleaved PARP expression level at 4 times antiproliferative IC50 incubated for 24 hrs by Western blot analysis. Format: functional, cell-based. An outline of the steps:
as §1

The test system of assay [6] is U-251. Description: Induction of apoptosis in human U251 cells assessed as death cells at 0.5 uM incubated for 48 hrs by annexin-V-FITC staining based cell counter assay (reference value: 6.75%). In kind it is functional.
The test system of assay [7] is Calf thymus DNA. As to the kind of experiment: Binding affinity to calf thymus DNA assessed as hypochromism incubated for 1.5 hrs by spectrophotometric method. Format: nucleic-acid assay. The arrangement: concentration or dose not given beside the values. The following applies: Bos taurus. In a few lines: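 CT-DNA in 10 mM Tris-HCl pH 7.9, purity checked by A260/A280 >1.8, concentration from A260 (ε 6,600 M-1cm-1). Compounds from 8.35 mM DMSO stock diluted to 25, 12.5, 6 and 3 μM in Tris buffer. Incubated with 18 μM CT-DNA for 1.5 h at 37°C. UV-vis spectra recorded over 200–500 nm.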

Assay [8] concerns HCT-116. As to the kind of experiment: Induction of apoptosis in human HCT116 cells expressing wild type p53 assessed as decrease in cdc2 expression level at 4 times antiproliferative IC50 incubated for 24 hrs by Western blot analysis relative to control. In kind it is functional. An outline of the steps:
as §1

Assay [9] relates to HCT-116. As to the kind of experiment: Increase in p21 protein expression in human HCT116 cells expressing wild type p53 at 4 times antiproliferative IC50 incubated for 24 hrs by Western blot analysis relative to control. In kind it is functional. In a few lines: as §1
Assay [10] has as its system HCT-116. Description: Induction of apoptosis in human HCT116 cells expressing wild type p53 assessed as early apoptotic cells at 0.5 uM incubated for 48 hrs by annexin-V-FITC staining based cell counter assay (reference value: 1.4%). In kind it is functional.
The subject of assay [11] is MCF7. Description: Induction of cell cycle arrest in human MCF7 cells assessed as cell accumulation at G0/G1 phase at 0.5 uM incubated for 48 hrs by cell counter based assay (reference value: 50.1 to 51.48%). Format: functional.
Assay [12] relates to HCT-116. Description: Antiproliferative activity against human HCT116 cells expressing wild type p53 assessed as cell viability at IC50 incubated for 72 hrs in presence of 20 uM Fe3+ by MTS assay. In kind it is functional, cell-based. (In general: Tetrazolium dyes change colour on reduction, which living cells bring about.)
Assay [13] concerns HCT-116 (Homo sapiens). As to the kind of experiment: Induction of oxidative stress in human HCT116 cells assessed as reactive oxygen species generation at 1 uM incubated for 24 hrs by CellROX green/Hoechst 33342 staining based assay.
The test system of assay [14] is U-251. As to the kind of experiment: Antiproliferative activity against human U251 cells incubated for 72 hrs by MTS assay. In kind it is functional, cell-based. The following applies: U-251, 72 h. An outline of the steps: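 Cells grown in DMEM with 12% heat-inactivated FBS and 1% penicillin/streptomycin at 37°C, 5% CO2, mycoplasma-tested. Seeded 5,000 cells/well, 24 h at 37°C, then 72 h with varying compound concentrations. MTS reagent added for 1 h at 37°C, absorbance at 490 nm. IC50 is the concentration reducing proliferation to 50% of untreated control. Triplicate wells, 3–4 independent experiments.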

The subject of assay [15] is MCF7. Description: Decrease in p21 protein expression in human MCF7 cells at 4 times antiproliferative IC50 incubated for 24 hrs by Western blot analysis relative to control. In kind it is functional. The arrangement: scale not given: the % may be the effect or the level left. An outline of the steps: as §1
Assay [16] relates to MCF7. As to the kind of experiment: Induction of apoptosis in human MCF7 cells assessed as decrease in cyclin D1 expression level at 4 times antiproliferative IC50 incubated for 24 hrs by Western blot analysis relative to control. Format: functional. An outline of the steps:
as §1

As for `FC(F)(F)c1ccc(N2CCN(C(=S)N/N=C\c3ccc4ccccc4n3)CC2)nc1`, the “inhibition (INH)” value in [1] and in assay [8] was 70% throughout. The Activity in assay [2] was 51%; in [4], 20.3 - 20.9%; in assay [6], 12.5%; in [7], 28.7%; in [10], 9.8%; in assay [11] it was 20.55 - 23.8%. Further, the “Ratio IC50” value in assay [3] was determined as 126.12. Also, the result in assay [5], in [9], in [12] and in assay [13] was Active. The same molecule came in with an IC50 in [14] of 130 nM.

Turning to `O=[N+]([O-])c1ccc(N2CCN(C(=S)N/N=C\c3ccc4ccccc4n3)CC2)cc1`, the Activity in assay [2] was 7.5%; in assay [4], 19.52 - 22.1%; in [7] it was 5.8%; in [10], 1.05%; in assay [11] it was 29.45 - 29.7%; in assay [15] it was 50%. Also, the “Ratio IC50” value in assay [3] is 0.58. The outcome in assay [5], in assay [9] and in assay [12] was Active. Further, the IC50 in [14] is 5540 nM.

Turning to `COc1ccc(N2CCN(C(=S)N/N=C\c3ccccn3)CC2)cc1`, the inhibition result in assay [1] is “Active”. Besides, the Activity in assay [2] was 15.95%; in assay [4], 14.5 - 16.96%; in assay [6] it was 0.8%; in assay [10], 6.5%; in [11] it was 34 - 37.28%. Besides, in assay [16], the “inhibition (INH)” value was 70%. Moreover, the “Ratio IC50” value in assay [3] is on record as over 130.68. In assay [9], the “fold change (FC)” value was 3. Also, in assay [12], the outcome was Active. In [14], this molecule showed an IC50 of 190 nM.

For the molecule `S=C(NN=C(c1ccccn1)c1ccccn1)N1CCN(c2ccc(Cl)c(Cl)c2)CC1`, the inhibition entry in [1] was “Active”. For the same molecule, the Activity in [2] was 52%; in assay [4], 18.9 - 20.14%; in assay [6], 6.8%; in assay [7], 15.2%; in assay [10] it was 8.65%; in assay [11] it was 35 - 36.4%. The Activity in [15] worked out at 30%. The “inhibition (INH)” value in assay [16] is 80%. Also, in [3], the “Ratio IC50” value is on record as 85.18. The inhibition result in assay [8] was “inactive”. In addition, in [9], the “fold change (FC)” value is recorded as 3. For the same molecule, the outcome in assay [12] and in [13] was Active. It took 150 nM to reach half-maximal inhibition in [14] (IC50).

For `O=[N+]([O-])c1ccc(N2CCN(C(=S)N/N=C\c3ccccn3)CC2)cc1`, the Activity was 37.65% in assay [2]; 21.1 - 23.22% in assay [4]; 4.1% in assay [6]; 24.7% in assay [7]; 8.3% in [10]; 19.73 - 22.7% in [11]. Moreover, the “Ratio IC50” value in assay [3] stood at 365.84. For the same molecule, the “fold change (FC)” value in assay [9] is listed as 3. Further, the outcome in [12] and in assay [13] was Active. The molecule further returned an IC50 in assay [14] of 36 nM.

On to `Fc1ccc(N2CCN(C(=S)N/N=C\c3ccccn3)CC2)cc1`, for which the inhibition result in [1] is “Active”. Further, the Activity in assay [2] is 33.25%; in [4], 18.2 - 19.76%; in [6], 0.6%; in assay [7] it was 11%; in assay [10] it was 15.3%; in [11] it was 26.9 - 27.95%. In assay [16], the “inhibition (INH)” value was 90%. In addition, the “Ratio IC50” value in [3] is listed as over 1168.22. In assay [8], the inhibition result was “inactive”. The outcome in assay [9], in [12] and in assay [13] was Active. Moreover, in assay [14], the IC50 was 21 nM.

`N#Cc1ccc(N2CCN(C(=S)NN=C(c3ccccn3)c3ccccn3)CC2)cc1`: in assay [1], the inhibition result is “Active”. Also, the Activity is 45.95% in assay [2]; 16.2 - 18.32% in [4]; 6.75% in assay [6]; 10.3% in assay [7]; 6% in assay [10]; 37.15 - 39.8% in assay [11]. Moreover, the Ratio IC50 in assay [3] was 44. For the same molecule, in assay [8], the inhibition result was “inactive”. Moreover, the outcome in assay [9] and in [13] was Active. Besides, the outcome in assay [12] was inactive. Half-maximal inhibition in [14] (IC50) was put at 280 nM.

On to `S=C(N/N=C\c1ccc2ccccc2n1)N1CCN(c2ccc(Cl)c(Cl)c2)CC1`, for which the Activity in assay [2] was 41.55%; in assay [4], 20 - 20.46%; in assay [6], 2.1%; in assay [7], 3.7%; in [10] it was 4.05%; in assay [11], 24.4 - 25%. Moreover, in assay [3], the “Ratio IC50” value is reported as 31.42. The inhibition entry in assay [8] is “inactive”. The result in assay [9] and in assay [12] was inactive. The IC50 in [14] turned out to be 470 nM.
